Screening results deposited in PubChem BioAssay by The Scripps Research Institute Molecular Screening Center.
OXTR agonist – activates the human oxytocin receptor; CHO-OTR cells, Fluo-8 calcium fluorescence; normalized: DMSO 0%, oxytocin 100%; activation, % at 3 µM; 320,000 compounds, 0.32% hits; AID 2435;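 active means activation above the mean of all tested compounds plus 3 SD, cutoff set per screening run, cut at about 20% in these data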;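 further: peak over basal fluorescence ratio from a 100 s FLIPR kinetic read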
Target sequence (P30559 whole entry, looked up): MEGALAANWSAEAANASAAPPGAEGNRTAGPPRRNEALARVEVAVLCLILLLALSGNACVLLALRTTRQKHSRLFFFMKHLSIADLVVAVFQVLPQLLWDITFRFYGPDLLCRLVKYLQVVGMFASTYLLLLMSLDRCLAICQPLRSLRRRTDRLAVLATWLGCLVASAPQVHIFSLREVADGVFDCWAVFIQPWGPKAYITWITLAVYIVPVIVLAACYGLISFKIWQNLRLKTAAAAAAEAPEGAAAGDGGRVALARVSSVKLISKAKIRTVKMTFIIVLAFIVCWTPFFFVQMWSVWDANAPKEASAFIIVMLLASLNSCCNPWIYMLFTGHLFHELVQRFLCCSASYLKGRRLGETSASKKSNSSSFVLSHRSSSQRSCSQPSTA
V1aR counter – activates human V1a receptor in oxytocin agonist counter-screen; P37288; CHO-V1R cells, Fluo-8 calcium fluorescence, agonist mode; 0% DMSO, 100% 3 nM vasopressin; activation, % at 3 µM; 320,000 compounds, 0.25% hits; AID 2797;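 active means activation above the mean activation of all tested compounds plus 3 SD, per screening run, cut at about 20% in these data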;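 further: signal is peak over basal fluorescence ratio across a 100 second FLIPR read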
OX1R antag-1 – blocks the human orexin 1 receptor. O43613. OX1R-expressing cells, FRET antagonist read-out. inhibition, % at 6.6 µM. 330,000 compounds, 1.8% hits; in the data active means inhibition mostly above about 38%, no sharp cut-off; inactive means mostly below about 40%;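 further: 0% = agonist challenge alone and 100% = reference antagonist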
CHO parental Ca – counter-screen for OX1R antagonists: effect in parental CHO cells; parental CHO-K1, ATP-induced calcium, Fluo-8 fluorescence; inhibition, % at 5.6 µM; 330,000 compounds, 0.63% hits; AID 463079;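 active means inhibition above that plate's mean sample inhibition plus 3 SD, cut at about 26% in these data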;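 further: 0% = ATP-challenged DMSO wells and 100% = DMSO wells without ATP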
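Material: Parental CHO cells | Reagent: ATP | Compound dosing: Single nominal dose of 5.6 µM per compound | Detection: Intracellular calcium via Fluo-8 no-wash fluorescent dye | Read-out: % inhibition of ATP-induced calcium mobilization | Benchmarks: Low control ATP plus DMSO, high control DMSO only | Replicates: Singlicate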
OX1R antag-2 – human HCRTR1 antagonism | O43613 | CHO/OX1R cells, Fluo-8 calcium fluorescence, orexin A | inhibition, % at 5 µM | 330,000 compounds, 0.43% hits | AID 434989;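 active means inhibition above its plate's threshold, mean inhibition of all tested compounds on the plate plus 3 SD, cut at about 37% in these data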;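 further: 0% = orexin A challenge wells and 100% = SB-334867-A antagonist wells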
OXTR potentiator – potentiates the human oxytocin receptor response; P30559; CHO-OTR cells, Fluo-8 calcium fluorescence, potentiator mode; 0% = oxytocin EC15, 100% = EC100; activation, % at 3 µM; 320,000 compounds, 0.061% hits; AID 2445;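 active means activation above that plate's cutoff, the mean activation of tested compounds plus 3 SD, cut at about 6.6% in these data, passing the limit was not always enough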;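 further: 100% uses oxytocin at 75 nM as the full agonist control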
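Measured by – Fluo-8 calcium dye fluorescence · Test system – human OTR in CHO cells · Dosing – one concentration, 3.0 µM compound · Controls – EC15 oxytocin alone as 0%, 75 nM oxytocin as 100% · Evaluation – normalized max/min fluorescence ratio, % activation · Timing – 6 min pre-incubation, 100 s read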
OXTR agonist cf – human OXTR agonism, confirmation. shares compounds with OXTR agonist. CHO-OTR cells, Fluo-8 calcium fluorescence, agonist. activation, % at 3 µM. 390 compounds, 20% hits;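 active means mean activation above about 20% derived from the earlier single-dose screen, limit read from the data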;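 further: peak over minimum fluorescence ratio per well during a 100 second FLIPR read; 0% = DMSO alone and 100% = oxytocin high control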
V1R ag counter 3x – counter-screen for oxytocin receptor agonists: V1a receptor agonists; shares compounds with OXTR agonist; CHO-V1R cells, Fluo-8 calcium fluorescence, agonist; activation, % at 3 µM; 390 compounds, 10% hits;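 active means mean activation over triplicate exceeds the hit threshold set in the earlier primary screen, cut at about 20% in these data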;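 further: peak over basal fluorescence ratio within a 100 second read; 0% = DMSO alone and 100% = 3 nM vasopressin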
* hit, by the source's call; . = no result shown. Compounds with a hit are over-represented: about 2.7% of the library has one in this group of screens.

SMILES	OXTR agonist	V1aR counter	OX1R antag-1	CHO parental Ca	OX1R antag-2	OXTR potentiator	OXTR agonist cf	V1R ag counter 3x
COc1ccc(NC(=O)CN(C)C(=O)c2c(-c3c(F)cccc3Cl)noc2C)cc1	2	1	10	-11	-15	-4	.	.
CC(=O)c1sc2nc(-c3cccs3)cc(C(F)(F)F)c2c1N	27*	14	25	32	42*	-18	40*	52*
CCOC(=O)c1sc(NC(=O)Nc2ccc(Cl)cc2)cc1C	20*	14	86*	79*	67*	-23	11	11
CCOCCOC(=O)c1[nH]c2c(c1C)C(=O)CC(c1ccc(OC)c(OC)c1)C2 (stereo unspecified)	12	14	11	-4	-21	-22	.	.
Cc1ccc(C)c(N2CCN(C(=O)CCc3nc(-c4cccc(Cl)c4)no3)CC2)c1	.	.	9	-31	-3	.	.	.
COc1ccc(C(=O)NCC(=O)OCC(=O)c2ccc3c(c2)NC(=O)CO3)cc1	-1	0	6	0	1	-21	.	.
CCOC(=O)c1cc(C)sc1NC(=O)CN1CCN(C(=O)c2ccco2)CC1	23*	16	7	87*	53*	-9	1	0
CS(=O)(=O)N(Cc1ccc(Cl)cc1)c1ccc(C(=O)N/N=C/c2cc3ccccc3nc2Cl)cc1	1	0	20	-14	-21	-9	.	.
c1cc2c(cc1C1CCCCC1)c1c3n2CCCNC3CCC1 (stereo unspecified)	26*	18	3	14	22	-2	1	1
COC1=CC(=Cc2c(N)n3nc(CC(=O)N4CCOCC4)sc3nc2=O)C=C(OC)C1=O	21*	8	14	1	0	0	55*	97*
N#C/C(=C\c1ccc(N2CCOCC2)o1)c1nc2ccccc2[nH]1	43*	16	32	7	-3	-23	176*	259*
CCN(CC)c1ccc(S(=O)(=O)N2CCOCC2)cc1NC(=O)CSc1nncs1	0	-1	12	-18	-20	3	.	.
Cc1ccccc1OCCNc1cc(N2CC(C)NC(C)C2)ccc1[N+](=O)[O-] (stereo unspecified)	20*	14	9	19	-10	-7	13	5
Nc1ccccc1SC1CC(=O)N(c2ccc(Cl)c(Cl)c2)C1=O (stereo unspecified)	14	12	7	34*	24	-22	.	.
CNC(=O)COC(=O)/C=C/c1cn(-c2ccccc2)nc1-c1ccc2c(c1)OCCO2	1	0	19	3	-9	-18	.	.
COc1cccc(CNCCc2c[nH]c3ccccc23)c1OCc1ccccc1	29*	15	6	18	10	-16	17	16
COc1ccc(-c2cc(C(=O)N(C)Cc3cccc(OC)c3OC)c3ccccc3n2)cc1OC	-2	0	36	-32	-36	-3	.	.
COc1cccc(/C=N/Nc2snc(SC)c2C#N)c1O	21*	13	60*	0	10	-10	20*	11
CC(NCC(O)COc1ccc2ccccc2c1)c1ccccc1 (stereo unspecified)	22*	13	-9	9	-24	-18	10	7
NC(=O)CC(NC(=O)Cc1ccc(Cl)cc1)c1ccc(N2CCC(Cc3ccccc3)CC2)c([N+](=O)[O-])c1 (stereo unspecified)	-1	-1	8	-12	-12	-12	.	.
O=C(COC(=O)CN1CCSC1=O)Nc1ccc(F)cc1Cl	1	2	1	1	6	-5	.	.
OC(c1cc(C(F)(F)F)nc2c(Cl)cc(Cl)cc12)C1CCCCN1 (stereo unspecified)	23*	9	8	3	-13	-15	9	5
Cc1ccc(N2CC(C(=O)OCC(=O)NNC(=O)c3ccccc3)CC2=O)cc1 (stereo unspecified)	0	1	13	-6	-7	-7	.	.
CCOC(=O)c1c(C)[nH]c(C(=O)OCC(=O)Nc2ccccc2)c1C	0	3	10	-15	-12	1	.	.
OCCNC(=S)c1ccccc1	1	1	14	-3	-2	-7	.	.
SMILES	OXTR agonist	V1aR counter	OX1R antag-1	CHO parental Ca	OX1R antag-2	OXTR potentiator	OXTR agonist cf	V1R ag counter 3x
Cc1ccccc1-n1sc2cc(F)ccc2c1=O	23*	16	27	35*	13	-8	14	15
CCOC(=O)c1cc2n(c1/N=C/N(C)C)-c1ccccc1C2=O	24*	15	9	-1	-5	-11	26*	33*
CC(=O)Nc1ccc(OCC(O)Cn2c3ccccc3c3ccccc32)c(C)c1 (stereo unspecified)	22*	13	16	9	23	-13	9	8
NNC(=O)c1ccc(COc2ccc3ccccc3c2)o1	5	4	5	-15	-33	-12	.	.
Cc1occc1C(=O)Nc1nnc(C(F)(F)F)s1	3	7	22	-7	-6	-5	.	.
Cc1ccccc1OCC(=O)Nc1ccc(N2CCN(C)CC2)c(Cl)c1	20*	13	12	-5	-24	-13	3	2
Cc1nc(SCC(=O)Nc2c(C)nn(C)c2C)c2cnn(-c3ccccc3)c2n1	23*	6	16	-10	-16	-17	7	8
CNc1nc2cc([N+](=O)[O-])c([N+](=O)[O-])cc2nc1NC	26*	11	45	59*	27	-11	23*	16
NCCc1nnc(SCC(=O)c2ccc(Cl)cc2)o1	2	0	5	-11	-21	-8	.	.
C=CCNC(=O)N1CCCC(N2CCN(c3ccccc3OC)CC2)C1 (stereo unspecified)	0	-1	15	-13	-8	-5	.	.
O=C(Cc1cccs1)N(Cc1ccco1)C1(C(=O)NC2CCCC2)CCCCC1	20*	6	18	-16	-9	-19	0	0
COc1ccc(C(C)NC(=O)c2cccc([N+](=O)[O-])c2)cc1OC (stereo unspecified)	1	0	23	-7	-23	-3	.	.
Cc1ccc(C2(C)NC(=O)N(CC(=O)N3CCc4ccccc43)C2=O)cc1 (stereo unspecified)	20*	16	4	-16	6	-11	14	13
